A selection: hits, their analogues and other compounds. The true share with any hit is near 2%.
core dimer inh: HCV core protein dimerization inhibition; TR-FRET GST/Flag-core106 dimerization, 1536-well; inhibition, % at 5 µM; 300,000 tested, 0.33% active;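 active = inhibition above the mean of all tested compounds plus 3 SD, set per screening campaign, cut at about 45% in these data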
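Assay system – GST-tagged and Flag-tagged HCV core protein residues 1-106 · Quantity – core106 proteins, GST 13.5 nM and Flag 17 nM · Benchmarks – unlabelled core106 and no-GST-core106 wells · Read-out basis – percent inhibition of core106 dimerization signal · Detection – time-resolved FRET, ex 340 nm, em 617 and 671 nm · Schedule – 4 h at 22.5 °C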
PABP FP inh: blocks human PABP binding to poly(A) RNA. fluorescence polarization. inhibition, % at 35 µM. 290,000 tested, 1% active. AID 2014;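 also: calls also rest on retests at 20 µM and on dose response follow-up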
Target sequence (P11940 whole entry, looked up): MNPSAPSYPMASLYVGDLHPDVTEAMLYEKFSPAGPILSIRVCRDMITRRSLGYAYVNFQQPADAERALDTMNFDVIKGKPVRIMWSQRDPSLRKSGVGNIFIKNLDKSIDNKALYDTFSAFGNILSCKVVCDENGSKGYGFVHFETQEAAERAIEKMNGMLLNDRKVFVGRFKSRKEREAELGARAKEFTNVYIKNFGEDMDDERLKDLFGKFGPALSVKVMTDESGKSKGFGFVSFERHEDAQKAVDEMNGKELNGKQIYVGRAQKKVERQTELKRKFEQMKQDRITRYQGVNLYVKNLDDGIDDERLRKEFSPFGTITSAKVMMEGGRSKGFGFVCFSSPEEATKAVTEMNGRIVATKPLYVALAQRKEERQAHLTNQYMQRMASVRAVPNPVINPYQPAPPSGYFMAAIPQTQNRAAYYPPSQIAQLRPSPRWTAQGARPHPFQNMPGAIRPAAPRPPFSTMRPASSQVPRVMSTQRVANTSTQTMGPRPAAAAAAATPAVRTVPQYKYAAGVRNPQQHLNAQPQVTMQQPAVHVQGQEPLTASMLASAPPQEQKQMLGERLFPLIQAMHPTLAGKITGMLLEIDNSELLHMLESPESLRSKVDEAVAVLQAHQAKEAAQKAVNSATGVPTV
DNA FID counter-1: displaces DNA intercalator in HCV helicase counter-screen. DNA fluorescent intercalator displacement, fluorescence. inhibition, % at 7.9 µM. 290,000 tested, 0.17% active. AID 1845; in the data active = inhibition above about 37%;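 also: 0% = vehicle and 100% = reference compound; higher means more ethidium bromide displaced from hairpin DNA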
eIF4H FP inh: inhibitors of RNA binding by human eIF4H. Q15056. eIF4H fluorescence polarization binding assay. inhibition, % at 35 µM. 290,000 tested, 0.94% active. AID 2012;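 also: calls also rest on retests at 20 µM and on dose response follow-up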
PABP1 MLLE inh: blocks PAM2 peptide binding to the PABP1 MLLE domain; P11940; GST-MLLE / FITC-PAM2 fluorescence polarization; inhibition, % at 20 µM; 360,000 tested, 0.36% active; in the data active = inhibition above about 35%, passing the limit was not always enough;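 also: plate controls were DMSO wells with GST-MLLE for no effect and wells lacking GST-MLLE protein for full effect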
NS3 helicase inh: blocks Hepatitis C virus NS3 helicase unwinding; NS3 helicase DNA unwinding, Cy5 molecular beacon fluorescence; inhibition, % at 10.9 µM; 290,000 tested, 0.56% active;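 active = inhibition above the mean of all tested compounds plus 3 SD, set per campaign, cut at about 35% in these data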;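 also: 0% = DMSO wells and 100% = thioflavine S control wells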
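assay system = NS3 helicase fragment of HCV | buffer or medium = MOPS pH 6.5, MgCl2, DTT, Tween20, BSA | timing = 60 min unwinding reaction at 25 °C after ATP addition | signal = Cy5 beacon fluorescence read at start and 1 h | read-out basis = % inhibition of unwinding | control set = low DMSO, high thioflavine S at 110 µM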
NS3 helicase cf: HCV NS3 helicase inhibition, confirmation assay | shares compounds with NS3 helicase inh | 1,600 tested, 31% active | inhibition, % at 10.9 µM | NS3 helicase DNA unwinding, Cy5 molecular beacon fluorescence;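 active = inhibition above the mean of all tested compounds plus 3 SD, cutoff set per campaign, cut at about 36% in these data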
DNA FID counter-2: counter-screen for HCV NS3 helicase inhibitors: DNA intercalator displacement. shares compounds with NS3 helicase inh. DNA fluorescent intercalator displacement, fluorescence. inhibition, % at 7.9 µM. 1,600 tested, 4% active; in the data active = inhibition above about 37%;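 also: 0% = vehicle and 100% = reference compound; higher means more displacement of ethidium bromide from the DNA hairpin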
DNA FID DR: displaces fluorescent intercalator from DNA, HCV helicase counter-screen; 120 tested, under 10 active; IC50, µM; shares compounds with NS3 helicase inh; fluorescent intercalator displacement from DNA, fluorescence
Numbers without * were called inactive; i = inactive; ? = inconclusive; nt = no result given. Unless noted, no rule for the calls is given here.

SMILES	core dimer inh	PABP FP inh	DNA FID counter-1	eIF4H FP inh	PABP1 MLLE inh	NS3 helicase inh	NS3 helicase cf	DNA FID counter-2	others
CN1CC(=O)Nc2ccccc2C1=O	1	7	1	-4	-9	1	nt	nt
O=S(=O)(c1cccs1)N1CN(Cc2ccc(F)cc2)c2nc3ccccc3nc21	14	11	-1	6	2	50*	-20	-2
CC(=O)Nc1ccc(S(=O)(=O)Nc2cccc(-n3cnnn3)c2)cc1	4	-1	-3	2	-5	1	nt	nt
CN(C)CCn1c(=O)n(Cc2ccco2)c(=O)c2c3c(sc21)CCCCC3	2	1	8	-7	5	-24	nt	nt
COc1ccc(Cl)cc1Cn1c(C)c(C(=O)NCc2cccc(Cl)c2)sc1=O	nt	nt	nt	nt	-18	nt	nt	nt
O=C(N/N=C/c1c(O)ccc2ccccc12)c1ccc(CO)nc1	-10	12	-12	-10	-47	39*	7	-1
COc1ccc(C(NC(=O)/C=C\c2ccco2)c2ccc(OC)c(OC)c2)cc1 (centres undefined)	8	-4	-26	12	7	37*	-10	-35
COc1cc(/C=C2\SC(=O)N(CC(=O)Nc3ccc(C)cc3)C2=O)cc(Cl)c1OCC(=O)O	13	21	13	89*	-5	43*	62*	19
CCN(C(=S)NCCOC)c1cccc2ccccc12	-5	2	-15	-5	-76	44*	1	-31
COc1ccc(CNCc2cc3c(cc2[N+](=O)[O-])OCO3)cc1	-3	36	0	46	6	40*	-13	11
Cc1cc(O)c(C(=O)/C=C/c2ccccc2Br)c(=O)o1	13	1	-33	3	-34	48*	17	7
N=C1CCC(=N)c2c1c(O)c1ccccc1c2O	-23	?	-7	?	62	43*	50*	1
CSc1ccc(C(O)c2ncc(-c3ccccc3F)[nH]2)cc1 (centres undefined)	nt	nt	nt	nt	-5	nt	nt	nt
CCCCNC(=O)c1cc2c(=O)n3cccc(C)c3nc2n1C	nt	4	nt	-13	nt	nt	nt	nt
O=C(O)CCc1ccc(-c2ccc(Cl)cc2)n1Cc1ccco1	13	6	-24	21	22	36*	68*	-27
Cc1cccc(NC(=S)NCc2ccccc2Cl)c1C	-13	-6	-17	-2	-16	-14	nt	nt
CC(C)(C)c1ccc(C(O)c2ncc(-c3ccc(F)cc3)[nH]2)cc1 (centres undefined)	nt	nt	nt	nt	-4	nt	nt	nt
Cc1nn(Cc2ccccc2)c(Cl)c1/C=C/C(=O)OCC(=O)N(C)C1CCS(=O)(=O)C1 (centres undefined)	0	9	-21	4	-32	46*	-12	-20
COc1ccc(C(=O)NC(=S)NCc2cccnc2)cc1OC	-1	1	-5	-3	23	6	nt	nt
O=C(O)c1nn(Cc2csc(-c3ccccc3)n2)c(=O)c2ccccc12	-7	-2	-41	-4	-9	48*	8	-23
Cc1nnc(NC(=O)C2CC(=O)N(C(C)c3ccccc3)C2)s1 (centres undefined)	1	-7	-11	-4	-9	4	nt	nt
COc1cc(/C=C2\SC(=S)N(C(C(=O)O)c3ccccc3)C2=O)ccc1O (centres undefined)	-3	3	-15	42	-75	43*	75*	-1
O=S(=O)(Cc1noc(-c2ccc(Cl)cc2)n1)Cc1ccco1	0	16	-17	13	-15	52*	-11	0
Cc1ccc(-c2csc(N/N=C/c3ccco3)n2)c(C)c1	2	5	-4	48	8	40*	-10	10
CN(C)c1ccc(/C=N/NC(=O)C(O)(c2ccccc2)c2ccccc2)o1	7	19	-23	5	-7	65*	-31	-31
SMILES	core dimer inh	PABP FP inh	DNA FID counter-1	eIF4H FP inh	PABP1 MLLE inh	NS3 helicase inh	NS3 helicase cf	DNA FID counter-2	others
CCOc1ccc(NC(=O)c2cc3ccccc3cc2O)cc1	16	73*	-9	98*	15	19	nt	nt
O=C1/C(=C/c2cccs2)CCC/C1=C\c1cccs1	39	53*	-20	72*	-20	72*	-3	1
COc1ccc(C2C(C(C)=O)=C(C)N=c3s/c(=C\c4ccco4)c(=O)n32)c(OC)c1 (centres undefined)	9	44	-25	42	-95	54*	-29	-10
COc1cc(C2C(C(=O)c3cccs3)=C(O)C(=O)N2c2cc(C)on2)ccc1O (centres undefined)	2	17	11	-2	-4	45*	-3	37*
Cc1oc(-c2ccccc2Cl)nc1CS(=O)CC(=O)NCc1ccccc1Cl (centres undefined)	11	1	-50	1	9	0	nt	nt
COC(=O)C1=C(O)/C(=C\c2ccc(CNC(=O)C(=O)Nc3ccc(C)cc3)o2)N=C1C	23	?	-11	?	-10	32	nt	nt
CC1=NN(c2ccc(C)c(C)c2)C(=O)/C1=C\C=C\c1ccc([N+](=O)[O-])o1	63*	7	-6	92*	-66	40*	15	33
Cc1[nH]c2ccccc2c1C(=O)CN1CCN(C/C=C/c2ccccc2)CC1	-11	10	23	1	-36	-50	nt	nt
COc1ccc(NC(=O)N(C)[C@H]2C[C@H]3c4[nH]c5ccc(-c6ccc(OC)cc6)cc5c4CCN3C[C@H]2[C@H](C)O)cc1	nt	nt	nt	nt	-33	nt	nt	nt
O=C(NC(=S)Nc1ccccc1[N+](=O)[O-])c1ccccc1Cl	2	2	4	7	32	8	nt	nt
CN(CC(=O)Nc1cccc(F)c1)C(=O)c1ccc(N2CCCCC2)c([N+](=O)[O-])c1	5	nt	nt	nt	0	nt	nt	nt
Nc1c(C(=O)NC2CC2)sc2nc3c(c(-c4ccco4)c12)CC/C3=C/c1ccco1	104*	1	-3	94	-51	69*	99*	3	DNA FID DR=i
COC(=O)c1ccc(C2C(C(=O)c3cc4ccccc4o3)=C(O)C(=O)N2c2cc(C)on2)cc1 (centres undefined)	33	46*	-23	?	-35	51*	93*	-29
COc1ccc(CN2CCC3CC2c2cc(-c4cccc(C)c4)ccc23)cc1 (centres undefined)	nt	nt	nt	nt	-5	nt	nt	nt
CC(C)N=C(N)N=C(N)Nc1ccc(Cl)cc1	-13	nt	nt	nt	-8	nt	nt	nt

Assay outcomes: PubChem, several laboratories
